Assay results: paper PMC6061379 (Clinical Drug Investigation, 2018)
Values joined by “and” are separate entries in the source; they are usually repeats but may differ in a detail not shown here. Equal values may be shown once. Read-outs that look alike come from different tables or passages of the source.

Legend:
urinary uric acid = assay: Urinary uric acid pharmacodynamics after verinurad 15 mg; assay type: in vivo, human; details: for AeUR,0–24 h amount of urinary uric acid recovered in urine, mean (SD) / FEUA,0–24 h fractional excretion of uric acid, mean (SD) / ReUR,0–24 h rate of urinary uric acid excretion, mean (SD): following verinurad 15 mg
How it was run: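 Total-catch urine collected at 6–12 h intervals to 72 h after a single 15 mg dose, with a Day −1 baseline. Urate and creatinine in serum and urine measured by enzymatic method.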

Plasma protein binding = assay type: in vitro ADME; details: human
Safety assessments = assay type: in vivo, human; details: for Number of adverse events / Subjects with adverse events, n (%): treatment-emergent; for Number of adverse events / Subjects with adverse events, n (%) / Number of adverse events of mild severity / Number of adverse events of moderate severity / Severe/life-threatening adverse events / Subjects with adverse events of mild severity, n (%) / Subjects with adverse events of moderate severity, n (%): verinurad 15 mg
How it was run: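 Males with normal or impaired renal function were housed in the study centre from Day −2 until final procedures after a single 15 mg dose. Assessments covered adverse events (MedDRA v17.0), clinical laboratory tests, vital signs, ECGs and physical examinations. Clinically relevant laboratory abnormalities were graded for severity by the investigator using Rheumatology Common Toxicity Criteria v2.0.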

serum urate (sUA) = assay: Serum urate; assay type: in vivo, human; details: verinurad 15 mg; all groups
How it was run: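 Single 15 mg dose. Serial serum sampled on Day −1 (baseline) and Day 1 at preset times up to 72 h post-dose. Urate measured enzymatically. Percent change from baseline time-matched to Day −1, with maximal and mean changes derived per renal-function group.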

[1] = humans, cited from earlier work
[2] = assay type: in vivo, human; details: for AUC0–∞, GLSMR (90% CI) versus normal renal function group / Cmax, GLSMR (90% CI) versus normal renal function group: plasma; for AUC0–∞, GLSMR (90% CI) versus normal renal function group / Cmax, GLSMR (90% CI) versus normal renal function group / CL/F, GLSMR (90% CI) versus normal renal function group / Increase in AUC0–∞ compared to subjects with normal renal function / Increase in Cmax compared to subjects with normal renal function: verinurad 15 mg; for CL/F total body clearance, GM (95% CI): verinurad 15 mg single oral dose, fasted
How it was run: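 Males aged 18–85 y with sUA 4.5–10 mg/dl, grouped by Cockcroft-Gault eCrCl (normal ≥90, mild 60–<90, moderate 30–<60, severe 15–<30 ml/min). Normal group matched for age and BMI. Single 15 mg dose. Serial blood sampled up to 72 h post-dose; plasma acidified. Parent and metabolites measured by validated LC-MS/MS. Non-compartmental parameters, ln-transformed, fixed-effects model, geometric mean ratios with 90% CI versus normal.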

[3] = Urinary pharmacokinetics after single oral verinurad 15 mg; assay type: in vivo, human; details: for fe0–72 fraction of drug excreted in urine unchanged from time zero to 72 h, GM (95% CI): verinurad 15 mg single oral dose; for CLR0–72, GLSMR (90% CI) versus normal renal function group / Decrease in renal clearance (CLR0-72) versus normal renal function: verinurad 15 mg
How it was run: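 Single 15 mg dose given to males grouped by Cockcroft-Gault creatinine clearance. Total-catch urine collected at 6–12 h intervals to 72 h post-dose. Parent and metabolites quantified by validated LC-MS/MS, with the acyl-glucuronide hydrolysed by 2 M KOH and measured as total aglycone. Renal clearance and fraction excreted unchanged over 0–72 h. Ln-transformed parameters compared with the normal group by fixed-effects model; geometric mean ratios with 90% CI.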

sUA = details: doses as low as; cited from earlier work
URAT1 = details: read-out: half-maximal inhibitory constant in inhibiting URAT1; cited from earlier work
[4] = moderate renal impairment (N = 7)
[5] = severe renal impairment (N = 7)
[6] = moderate renal impairment (N = 8)
[7] = verinurad 15 mg single dose, all groups

What does the source list for `CC(C)(Sc1ccncc1-c1ccc(C#N)c2ccccc12)C(=O)O` [Verinurad]?
AeUR,0–24 h amount of urinary uric acid recovered in urine, mean (SD) (urinary uric acid; mild renal impairment (N = 8)): 880 (225) mg; FEUA,0–24 h fractional excretion of uric acid, mean (SD) (urinary uric acid; mild renal impairment (N = 8)): 16.2 (5.68) %; ReUR,0–24 h rate of urinary uric acid excretion, mean (SD) (urinary uric acid; mild renal impairment (N = 8)): 36.6 (9.39) mg/h; AeUR,0–24 h amount of urinary uric acid recovered in urine, mean (SD) (urinary uric acid; [4]): 707 (334) mg; FEUA,0–24 h fractional excretion of uric acid, mean (SD) (urinary uric acid; [4]): 13.0 (7.48) %; ReUR,0–24 h rate of urinary uric acid excretion, mean (SD) (urinary uric acid; [4]): 29.3 (13.8) mg/h; AeUR,0–24 h amount of urinary uric acid recovered in urine, mean (SD) (urinary uric acid; normal renal function (N = 8)): 969 (299) mg; FEUA,0–24 h fractional excretion of uric acid, mean (SD) (urinary uric acid; normal renal function (N = 8)): 13.8 (6.24) %; ReUR,0–24 h rate of urinary uric acid excretion, mean (SD) (urinary uric acid; normal renal function (N = 8)): 40.1 (12.1) mg/h; AeUR,0–24 h amount of urinary uric acid recovered in urine, mean (SD) (urinary uric acid; [5]): 393 (144) mg; FEUA,0–24 h fractional excretion of uric acid, mean (SD) (urinary uric acid; [5]): 12.7 (6.43) %; ReUR,0–24 h rate of urinary uric acid excretion, mean (SD) (urinary uric acid; [5]): 16.3 (6.02) mg/h; Time post-dose by which ReUR returned to baseline (urinary uric acid; verinurad 15 mg): ≤ 12 h; fraction unbound (Plasma protein binding): 0.013 to 0.024; Subjects with TEAE possibly related to verinurad (Safety assessments; control group, oropharyngeal pain and rhinorrhea): One subject; Number of adverse events (Safety assessments; mild renal impairment (N = 8)): 3; Subjects with adverse events, n (%) (Safety assessments; mild renal impairment (N = 8)): 3 (37.5%); Number of adverse events (Safety assessments; [6]): 2; Subjects with adverse events, n (%) (Safety assessments; [6]): 1 (12.5%); Number of adverse events (Safety assessments; normal renal function (N = 8)): 5; Subjects with adverse events, n (%) (Safety assessments; normal renal function (N = 8)): 1 (12.5%); Number of adverse events (Safety assessments; [5]): 2; Subjects with adverse events, n (%) (Safety assessments; [5]): 2 (28.6%); Adverse event-related withdrawals (Safety assessments; [7]): no AE-related withdrawals; Changes in laboratory values or vital signs (Safety assessments; [7]): No clinically meaningful changes; Serious adverse events (Safety assessments; [7]): no serious AEs; Tolerability (Safety assessments; [7]): well tolerated; Number of adverse events of mild severity (Safety assessments; mild renal impairment (N = 8)): 2; Number of adverse events of moderate severity (Safety assessments; mild renal impairment (N = 8)): 1; Severe/life-threatening adverse events (Safety assessments; mild renal impairment (N = 8)): 0; Subjects with adverse events of mild severity, n (%) (Safety assessments; mild renal impairment (N = 8)): 2 (25.0%); Subjects with adverse events of moderate severity, n (%) (Safety assessments; mild renal impairment (N = 8)): 1 (12.5%); Number of adverse events of mild severity (Safety assessments; [6]): 1; Number of adverse events of moderate severity (Safety assessments; [6]): 1; Severe/life-threatening adverse events (Safety assessments; [6]): 0; Subjects with adverse events of mild severity, n (%) (Safety assessments; [6]): 1 (12.5%); Subjects with adverse events of moderate severity, n (%) (Safety assessments; [6]): 1 (12.5%); Number of adverse events of mild severity (Safety assessments; normal renal function (N = 8)): 4; Number of adverse events of moderate severity (Safety assessments; normal renal function (N = 8)): 1; Severe/life-threatening adverse events (Safety assessments; normal renal function (N = 8)): 0; Subjects with adverse events of mild severity, n (%) (Safety assessments; normal renal function (N = 8)): 1 (12.5%); Subjects with adverse events of moderate severity, n (%) (Safety assessments; normal renal function (N = 8)): 1 (12.5%); Number of adverse events of mild severity (Safety assessments; [5]): 1; Number of adverse events of moderate severity (Safety assessments; [5]): 1; Severe/life-threatening adverse events (Safety assessments; [5]): 0; Subjects with adverse events of mild severity, n (%) (Safety assessments; [5]): 1 (14.3%); Subjects with adverse events of moderate severity, n (%) (Safety assessments; [5]): 1 (14.3%); Time post-dose at which maximal percent change in sUA occurred (serum urate (sUA)): approximately 12 h; Parent drug excreted unchanged in urine ([1]; ref 21): about 2%; Parent drug excreted unchanged in urine ([1]; ref 26): about 2%; AUC0–∞, GLSMR (90% CI) versus normal renal function group ([2]; mild renal impairment): 124% (88.8–173); Cmax, GLSMR (90% CI) versus normal renal function group ([2]; mild renal impairment): 153% (115–203); AUC0–∞, GLSMR (90% CI) versus normal renal function group ([2]; moderate renal impairment): 248% (168–366); Cmax, GLSMR (90% CI) versus normal renal function group ([2]; moderate renal impairment): 173% (131–230); AUC0–∞, GLSMR (90% CI) versus normal renal function group ([2]; severe renal impairment): 230% (146–363); Cmax, GLSMR (90% CI) versus normal renal function group ([2]; severe renal impairment): 228% (155–336); CL/F total body clearance, GM (95% CI) ([2]; mild renal impairment (N = 8)): 74.8 (53.7–104) L/h; CL/F total body clearance, GM (95% CI) [2, 4]: 37.3 (23.7–58.9) L/h; CL/F total body clearance, GM (95% CI) ([2]; normal renal function (N = 8)): 92.6 (68.7–125) L/h; CL/F total body clearance, GM (95% CI) [2, 5]: 40.3 (22.6–71.7) L/h; CL/F, GLSMR (90% CI) versus normal renal function group ([2]; mild renal impairment): 80.8% (57.9–113); Increase in AUC0–∞ compared to subjects with normal renal function ([2]; mild renal impairment): 24%; Increase in Cmax compared to subjects with normal renal function ([2]; mild renal impairment): 53%; CL/F, GLSMR (90% CI) versus normal renal function group ([2]; moderate renal impairment): 40.3% (27.3–59.5); Increase in AUC0–∞ compared to subjects with normal renal function ([2]; moderate renal impairment): 148%; Increase in Cmax compared to subjects with normal renal function ([2]; moderate renal impairment): 73%; CL/F, GLSMR (90% CI) versus normal renal function group ([2]; severe renal impairment): 43.5% (27.5–68.7); Increase in AUC0–∞ compared to subjects with normal renal function ([2]; severe renal impairment): 130%; Increase in Cmax compared to subjects with normal renal function ([2]; severe renal impairment): 128%; fe0–72 fraction of drug excreted in urine unchanged from time zero to 72 h, GM (95% CI) [3, 4]: 1.05 (0.561–1.96) %; fe0–72 fraction of drug excreted in urine unchanged from time zero to 72 h, GM (95% CI) ([3]; normal renal function (N = 8)): 0.814 (0.508–1.31) %; fe0–72 fraction of drug excreted in urine unchanged from time zero to 72 h, GM (95% CI) [3, 5]: 0.362 (0.202–0.647) %; CLR0–72, GLSMR (90% CI) versus normal renal function group ([3]; mild renal impairment): 95.4% (60.6–150); Decrease in renal clearance (CLR0-72) versus normal renal function ([3]; mild renal impairment): 5% and 4.6%; CLR0–72, GLSMR (90% CI) versus normal renal function group ([3]; moderate renal impairment): 58.3% (30.2–113); Decrease in renal clearance (CLR0-72) versus normal renal function ([3]; moderate renal impairment): 42%; CLR0–72, GLSMR (90% CI) versus normal renal function group ([3]; severe renal impairment): 21.2% (13.6–32.8); Decrease in renal clearance (CLR0-72) versus normal renal function ([3]; severe renal impairment): 79%; Lowest dose providing sUA lowering in humans (sUA): 2.5 mg; IC50 (URAT1): 0.036 µM
